According to ChEMBL document CHEMBL4513216, “Probing the Open Global Health Chemical Diversity Library for Multistage-Active Starting Points for Next-Generation Antimalarials” (ACS Infect Dis, 2020):

Assay: Toxicity liver stage against HepG2, at 10uM
Assay type: cell-based
Set-up: test concentration 10 uM, cell line HepG2-A16-CD81EGFP
Settings: human, HepG2-A16-CD81EGFP cells; read-out: INHIBITION
Procedure, shortened: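 Uninfected HepG2-A16-CD81EGFP cells, 3 × 10^3 per well, 1536-well, plated on prespotted compound at 10 μM final, parasite-free screening media added to match infected plates; puromycin 10 μM positive, DMSO 0.5% negative; run in parallel with 48 h PbLuc assay at 37 °C, 5% CO2; viability by CellTiter-Glo luminescence, normalized to controls.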

Cc1cc(NCCN)nc2ccccc12
cytotoxicity at 10 µM: 2.09%

CC(N)Cc1ccccc1Sc1ccc(O)cc1 (stereo not given)
cytotoxicity at 10 µM: 3.76%

Cc1cccc2c1nc1n2[C@@H](CNC(=O)CCC(=O)O)COC1
cytotoxicity at 10 µM: -4.83%

O=C(C1CC1)N1C[C@@H](F)[C@@H](OCc2nc3ccccc3o2)C1
cytotoxicity at 10 µM: -1.94%

CC(C)NC(=O)NC[C@H]1C[C@@H]2CCN1C[C@@H]2CN(C)c1ccccc1
cytotoxicity at 10 µM: 1.95%

Cc1ccc(Oc2ncccc2C(=O)N(C)CCCN(C)C)c(C)c1
cytotoxicity at 10 µM: -1.16%

Cc1c(C2SCC(=O)Nc3c2c(O)nn3C(C)C)cnn1C (stereo not given)
cytotoxicity at 10 µM: 2.39%

O=S(=O)(CC1CCCN1S(=O)(=O)c1cccnc1)c1ccccc1 (stereo not given)
cytotoxicity at 10 µM: -4.31%

Cc1cccc(CO[C@@H]2C[C@H]3CN(C(=O)c4cnccn4)CCN3C2)n1
cytotoxicity at 10 µM: -1.79%

O=C(Cn1ccc2cc(Br)ccc21)NCc1ccc(C(=O)O)cc1
cytotoxicity at 10 µM: 9.6%

CN1N=C(C(=O)N2CCCCC2)S(=O)(=O)c2ccccc21
cytotoxicity at 10 µM: -183%

Cc1cc(=O)[nH]c(=O)n1COCc1ccccc1
cytotoxicity at 10 µM: -12.5%

COc1cccc(C2CC(=O)Nc3nc(N4CCOCC4)sc32)c1OC (stereo not given)
cytotoxicity at 10 µM: -3.26%

COc1cccc(CN2CCCC3(CCN(C(=O)[C@H]4CCCO4)C3)C2)c1 (stereo not given in full)
cytotoxicity at 10 µM: 5.01%

O=C(Cc1ccccc1)N1CCC2(CC(=O)N(c3ccsc3)C2)C1 (stereo not given)
cytotoxicity at 10 µM: -10.2%

CCn1ncc2c1C(COCC1CC1)CN(C(=O)c1cccs1)C2 (stereo not given)
cytotoxicity at 10 µM: -7.64%

CCC(C)NC(=O)N1CCCn2cnc(CO)c2C1 (stereo not given)
cytotoxicity at 10 µM: -9.35%

O=C(COCC(=O)N(c1ccccc1)c1ccccc1)N1CCOCC1
cytotoxicity at 10 µM: 1.64%

CC(=O)Nc1ncc(S(=O)(=O)Nc2cccc(O)c2)s1
cytotoxicity at 10 µM: 8.49%

Cc1nc2c(N3CCN(CCO)CC3)nc(N)nc2n1C
cytotoxicity at 10 µM: -10.8%

Cc1ccc(C(=O)NCc2ccnc(C3CCCOC3)n2)s1 (stereo not given)
cytotoxicity at 10 µM: 5.29%

CNC(=O)C1(Cc2cc(C(C)C)no2)CCN(Cc2cccnc2)C1 (stereo not given)
cytotoxicity at 10 µM: 4.61%

Cc1noc(C)c1-c1cc(CCC2CN(C(=O)C(C)C)CCO2)ncn1 (stereo not given)
cytotoxicity at 10 µM: 4.16%

O=C(O)c1ccc(CN2CCC(c3ccnc4ccnn34)CC2)cc1
cytotoxicity at 10 µM: -29.9%

Cc1cnc(N)c(C(=O)C2CCN(C(=O)C3CCC3)CC2)c1
cytotoxicity at 10 µM: -23.1%

Cc1nnc(Nc2cccc(C3CCN(CCO)CC3)n2)s1
cytotoxicity at 10 µM: 2.37%

COCCN(C)C(C)Cc1ccccc1OC (stereo not given)
cytotoxicity at 10 µM: -5.34%

Cc1c(C(=O)O)nnn1-c1cccc2cccnc12
cytotoxicity at 10 µM: 5.31%

Cc1sc(C(=O)N(C)S(C)(=O)=O)cc1-c1ccc(F)cc1
cytotoxicity at 10 µM: 0.269%

Cc1c(NC(=O)N(C)CCn2cnnc2)cccc1OC1CCCC1
cytotoxicity at 10 µM: -0.509%

CN(Cc1c(Cl)ccc2cccnc12)CC(C)(CO)CO
cytotoxicity at 10 µM: 7.6%

COc1ccc(CN2CCN(S(=O)(=O)c3cc(C(=O)O)cs3)CC2)cc1
cytotoxicity at 10 µM: 2.03%

Cc1csc(CCNC(=O)N2CCC(NC(=O)OC(C)(C)C)CC2)n1
cytotoxicity at 10 µM: 1.23%

CN1CC(C(=O)NCCc2ccn(-c3ccc(F)cc3)n2)CC1=O (stereo not given)
cytotoxicity at 10 µM: 3.38%

Cc1n[nH]c(C2CN(C(=O)CCOCC(F)(F)F)CCO2)n1 (stereo not given)
cytotoxicity at 10 µM: -12.9%

CCCN(C)C(=O)Nc1ccc(C(=O)NCCC(=O)OC)cc1
cytotoxicity at 10 µM: 6.62%

O=C(N1CCC(Oc2ccncc2)C1)C1(c2ccccc2F)CC1 (stereo not given)
cytotoxicity at 10 µM: -10.4%

c1ccn2cc(CN3CCCC(c4ccn[nH]4)C3)nc2c1 (stereo not given)
cytotoxicity at 10 µM: 6.76%

N#CCCN(CC1CC1)Cn1cc(Cl)cn1
cytotoxicity at 10 µM: 4.03%

CC(CN1CCOCC1)N(Cc1ccccc1)Cc1ccncc1 (stereo not given)
cytotoxicity at 10 µM: 5.5%

O=C(CC1CCCO1)NCc1ccc(Br)cc1F (stereo not given)
cytotoxicity at 10 µM: 4.72%

CCOCCCC(=O)NC1CCN(C(C)c2ccccc2)CC1 (stereo not given)
cytotoxicity at 10 µM: 4.05%

Cc1nnc2n1CCN(C(C)c1nnc(-c3cccs3)o1)C2 (stereo not given)
cytotoxicity at 10 µM: -11.2%

Cc1cc(CNC(=O)NC(C)(CO)C2CC2)c(C)s1 (stereo not given)
cytotoxicity at 10 µM: 3.46%

COCCOCC(=O)NCCCOC1CCCc2ccccc21 (stereo not given)
cytotoxicity at 10 µM: 4.15%

CC(C)CCC(=O)Nc1ncn(CC(=O)N2CCCCCC2)n1
cytotoxicity at 10 µM: 1.17%

Cc1cc(CC(=O)NC2CCCN(c3ccccc3F)C2=O)n[nH]1 (stereo not given)
cytotoxicity at 10 µM: 1.46%

Cc1cc(NC(=O)Cc2ccc3c(c2)OCO3)n(C)n1
cytotoxicity at 10 µM: 10.1%

Cc1nnc(NC(=O)NC2CCOc3ccccc32)s1 (stereo not given)
cytotoxicity at 10 µM: -13.4%

CC(=O)N1CC[C@H]2N(C)CC[C@@]2(C(=O)Nc2cccnc2)CC1
cytotoxicity at 10 µM: -111%

COCCNC(=O)[C@@H]1CCO[C@@H]2CCN(c3ccc(C)nn3)C[C@@H]21
cytotoxicity at 10 µM: -73.2%

CCOCC1CN(C(=O)c2cscn2)Cc2nnn(CC3CC3)c21 (stereo not given)
cytotoxicity at 10 µM: 1.9%

CCCc1nnc(NCCn2nc(C)c(Cl)c2C)o1
cytotoxicity at 10 µM: 1.89%

CNc1nc(C)c(C(=O)N2CCCCC2CCN2CCOCC2)s1 (stereo not given)
cytotoxicity at 10 µM: -2.06%

N#Cc1cc2n(n1)CCN(C(=O)CCc1c[nH]c3ccccc13)C2
cytotoxicity at 10 µM: -9.64%

Cc1ccc(CNC(=O)c2cc(CN3CCC(O)CC3)on2)s1
cytotoxicity at 10 µM: -48.5%

Cc1cnc(C)c(N2CCC(Cc3ccccc3Cl)(C(=O)O)CC2)n1
cytotoxicity at 10 µM: 3.4%

Cn1cc(C(=O)N2CC[C@@]3(O)CCN(C4CCCCC4)C[C@H]3C2)cn1
cytotoxicity at 10 µM: -131%

COc1cc(Cl)cc(C(=O)N2CCC3(CC2)CNC(=O)C3)c1
cytotoxicity at 10 µM: -18.1%

CCCc1nc(C(=O)N2CCN(C(=O)c3ccc(OC)cc3)CC2)cs1
cytotoxicity at 10 µM: -3.07%

CCC[C@H]1CN(CCS(C)(=O)=O)C[C@@H]1NC(=O)Cn1cc(C)cn1
cytotoxicity at 10 µM: 2.72%

CC(=O)N1C[C@H](NS(=O)(=O)N2CCCC2)[C@@H](c2ccc(C)o2)C1
cytotoxicity at 10 µM: -1.91%

CCC1(O)CCCN(c2ncnc3c2c(C)nn3C)C1 (stereo not given)
cytotoxicity at 10 µM: 2.14%

c1cn(Cc2ccc(N3CCCN(C4CCCC4)CC3)nc2)cn1
cytotoxicity at 10 µM: 12%

Cc1cc(C(N)=O)c(N2C[C@@H](C)[C@@](C)(O)C2)nc1C
cytotoxicity at 10 µM: -9.14%

COc1cccc2ccc(N3CCC(O)(C(=O)O)CC3)nc12
cytotoxicity at 10 µM: 3.13%

Cc1cc2c(cc1CN1CCCCC1CCn1ccnc1C)OCO2 (stereo not given)
cytotoxicity at 10 µM: 3.09%

Cc1cc(Cc2ccc(S(=O)(=O)N3CCSCC3)cc2)c(=O)[nH]n1
cytotoxicity at 10 µM: -10%

CCCn1c(C)c(CC(=O)N(C)CCOC)c2c1CC(C)(C)CC2=O
cytotoxicity at 10 µM: -16.6%

O=C(c1cncc(N2CCC(O)(CO)CC2)n1)N1CCCC1
cytotoxicity at 10 µM: -7.71%

COCCCn1c(CN2CCCC(O)C2)cnc1S(=O)(=O)C1CCCC1 (stereo not given)
cytotoxicity at 10 µM: -13.5%

Fc1ccccc1Cc1noc(CN2CCCC(CN3CCCC3)C2)n1 (stereo not given)
cytotoxicity at 10 µM: -12.3%

CC(=O)N1CCCC1c1csc(Nc2cnccn2)n1 (stereo not given)
cytotoxicity at 10 µM: 2.09%

CCc1cnc(CN2CCC(N(C)Cc3noc(C)n3)C2)o1 (stereo not given)
cytotoxicity at 10 µM: 4.92%

Cc1csc(C2CCCCN2C(=O)c2cc(C3CC3)[nH]n2)n1 (stereo not given)
cytotoxicity at 10 µM: -11.6%

Cc1cnn(C2CCCN(C(=O)c3ccc(OCC4CC4)nc3)C2)c1 (stereo not given)
cytotoxicity at 10 µM: -4.04%

CN(C(=O)NCCN1CCOCC1)C1CCN(c2ccccc2)C1=O (stereo not given)
cytotoxicity at 10 µM: -11.6%

CC(C)c1nn(C)c(N(C)C)c1CNCc1ccc(N(C)C)nc1
cytotoxicity at 10 µM: -8.42%

CCc1nc(CN2CCCC(NCc3cccc(C(N)=O)c3)C2)no1 (stereo not given)
cytotoxicity at 10 µM: 1.56%

CCc1noc(C(C)N2CCN(CC(C)C)CC2)n1 (stereo not given)
cytotoxicity at 10 µM: -4.05%

Cc1cnn(CC2CCCN2CCCS(C)(=O)=O)c1 (stereo not given)
cytotoxicity at 10 µM: -8.18%

CCOc1ccccc1C(=O)NC(CC(=O)O)c1cccs1 (stereo not given)
cytotoxicity at 10 µM: -11.4%

Cn1ccnc1CN1CCCN(C(=O)COCC2CC2)CC1
cytotoxicity at 10 µM: -11.8%

Cc1nnc2n1CCN(CCOc1ccc(C(C)(C)C)cc1)C2
cytotoxicity at 10 µM: -17.1%

CN(C)c1cccc(C(=O)N2CCC(c3n[nH]c(C4CC4)n3)CC2)c1
cytotoxicity at 10 µM: -11.2%

CN1CCOC(CNCc2csc(C3CCCCC3)n2)C1 (stereo not given)
cytotoxicity at 10 µM: -8.57%

Cn1ccc(C(=O)NCc2ccccc2CN2CCCC2)cc1=O
cytotoxicity at 10 µM: -17.1%

CN(CC(=O)N1CCCCC1c1nccs1)C1CC1 (stereo not given)
cytotoxicity at 10 µM: 10.2%

Cc1cc(C)n(CC2CCCN2C(=O)c2cnc3n[nH]c(C)c3c2)n1 (stereo not given)
cytotoxicity at 10 µM: -2.61%

CCc1nc(CN2CCCN(C(=O)COC(C)C)CC2)cs1
cytotoxicity at 10 µM: -15%

O=C(c1cccn1Cc1cccs1)N1CCCC1Cn1cccn1 (stereo not given)
cytotoxicity at 10 µM: -7.52%

Cc1cnn(CC2CCCN2CCCc2nc3ccccc3o2)c1 (stereo not given)
cytotoxicity at 10 µM: -6.19%

CCCc1n[nH]c(C2CN(CCCOc3ccccc3)CCO2)n1 (stereo not given)
cytotoxicity at 10 µM: -0.409%

O=C(NCCN1CCCCCC1=O)c1ccn(-c2ccc(F)cc2)n1
cytotoxicity at 10 µM: -8.62%

Cc1nc(C)c(C(=O)NCCNc2ncccc2C#N)s1
cytotoxicity at 10 µM: -1.5%

CN(C)[C@@H]1CN(Cc2ccccn2)C[C@H]1c1cn(C)c2ccccc12
cytotoxicity at 10 µM: -0.73%

CN(C)CCn1c2c(ccc1=O)CCN(C(=O)c1cccs1)CC2
cytotoxicity at 10 µM: 0.0915%

CCCN(CC(=O)N1CCNCC1)C(=O)c1cccc(Cl)c1
cytotoxicity at 10 µM: 10.7%

COCC1CC2(CCN(C(=O)c3ccccc3C)CC2)CN1C(C)C (stereo not given)
cytotoxicity at 10 µM: 7.77%

c1nc2c(c(C3CC3)n1)CCN(CC1CCOC1)CC2 (stereo not given)
cytotoxicity at 10 µM: 1.26%

COc1ccc(CN2CCC3(CC2)CCN(CC(C)C)C3=O)cc1
cytotoxicity at 10 µM: 3.17%

CN(C)[C@@H]1CN(C(=O)Cc2ccccc2)[C@@H]2CCCO[C@H]12
cytotoxicity at 10 µM: 3.31%

Cc1cnc(C(=O)N2C[C@@H]3CN(CC4CCCC4)CCO[C@@H]3C2)cn1
cytotoxicity at 10 µM: -2.76%

CN(C)CCNC(=O)c1ccn(-c2ccc3ccccn23)n1
cytotoxicity at 10 µM: -0.0395%

COCCN1CCC2(CC1)C(=O)Nc1ccc(C(=O)NC(C)C)cc12
cytotoxicity at 10 µM: 2.02%

O=C(CC1CCCCC1)N1C[C@@H]2CC[C@H]1CN(Cc1cccnc1)C2
cytotoxicity at 10 µM: -0.662%

CC=C(C)C(=O)NS(=O)(=O)c1ccc(C(F)(F)F)cc1
cytotoxicity at 10 µM: 3.12%

CS(=O)(=O)N1C[C@H]2CC[C@@H](C1)N(Cc1cscn1)C2=O
cytotoxicity at 10 µM: -9.35%

O=C(C1CCS(=O)(=O)CC1)N1C[C@@H]2CC[C@H]1CN(Cc1ccccc1)C2
cytotoxicity at 10 µM: -2.22%

CS(=O)(=O)N1C[C@H]2CC[C@@H](C1)N(CCC(=O)NCc1ccco1)C2
cytotoxicity at 10 µM: -17.9%
